NPY1 pot ag = potentiators or agonists of human neuropeptide Y receptor Y1; P25929; NPY-Y1 expressing cells, potentiator/agonist activation; activation, % at 3.6 µM; actives 0.37% (n = 220,000); AID 1304; in the data active = activation above about 33%, passing the limit was not always enough;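 also: cells stimulated with NPY at EC10 then isoproterenol at EC100; 0% = low agonist plus stimulus and 100% = saturating agonist plus stimulus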
NPY-Y2 PAM-ag = potentiates or activates human NPY-Y2 receptor. activation, % at 3.6 µM. cells expressing NPY-Y2, potentiator/agonist read-out. AID 1359. actives 0.45% (n = 220,000); in the data active = activation above about 27%;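 also: cells stimulated with NPY near EC25 plus isoproterenol at EC100; 0% = vehicle plus submaximal agonist and 100% = vehicle plus saturating agonist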
Target sequence (P49146 whole entry, looked up): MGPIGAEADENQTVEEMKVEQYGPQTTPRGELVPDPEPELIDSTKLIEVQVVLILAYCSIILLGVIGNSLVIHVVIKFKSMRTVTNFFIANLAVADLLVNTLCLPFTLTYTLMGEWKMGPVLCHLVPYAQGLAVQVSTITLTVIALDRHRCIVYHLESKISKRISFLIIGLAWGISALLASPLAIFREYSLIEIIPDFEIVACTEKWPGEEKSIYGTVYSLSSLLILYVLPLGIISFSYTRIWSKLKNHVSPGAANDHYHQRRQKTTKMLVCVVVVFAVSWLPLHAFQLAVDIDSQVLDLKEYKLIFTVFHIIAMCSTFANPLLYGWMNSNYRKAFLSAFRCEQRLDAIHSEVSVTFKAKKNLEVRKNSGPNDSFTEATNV
NPY-Y2 antag = NPY-Y2 (human) receptor antagonism. P49146. inhibition, % at 2.7 µM. actives 0.99% (n = 140,000). NPY-Y2 expressing cells, antagonist mode; in the data active = inhibition above about 17%;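 also: 0% = vehicle with agonist challenge and 100% = reference antagonist with challenge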
TbHK1 inh = T. brucei hexokinase 1 inhibition; recombinant TbHK1, G6PDH-coupled NADH A340; inhibition, % at 10 µM; actives 0.11% (n = 220,000); AID 1430;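 active = inhibition of 50% or more in the single-dose primary screen; inactive = inhibition below 50%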
m-calpain inh = blocks pig calpain II enzyme activity; purified calpain II, fluorogenic peptide substrate, 30 min; inhibition, % at 16 µM; actives 0.37% (n = 220,000); AID 1236;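 active = inhibition above about 50%, limit read from the data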
NPY-Y1 antag = NPY-Y1 (human) receptor antagonism; HEK293-CNG Y1 cells, membrane potential fluorescence; NPY at EC95, then isoproterenol; inhibition, % at 3.6 µM; actives 1% (n = 200,000);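 active = inhibition above the campaign mean inhibition of all tested compounds plus 3 SD, cut at about 20% in these data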;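 also: 0% = DMSO wells given NPY plus isoproterenol and 100% = isoproterenol alone without NPY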
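Material: HEK293 Y1/CNG channel cell line; also added: NPY (25 nM), isoproterenol (1 µM), Ro 20-1724 (25 µM); doses: one concentration, 3.6 µM, in 0.4% DMSO; schedule: compound incubation 1 h at room temperature, readout 45 min post-stimulation; technique: membrane potential fluorescence; measure: fluorescence ratio normalized to % inhibition between controls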
An asterisk follows results filed as active; / = not tested or not shown; ! = a repeat was not active. A selection: hits, their analogues and other compounds. The true share with any hit is near 2.3%.

SMILES | NPY1 pot ag | NPY-Y2 PAM-ag | NPY-Y2 antag | TbHK1 inh | m-calpain inh | NPY-Y1 antag
CC(=O)CSc1ccc(C(=O)O)cn1 | -3 | 10 | 1 | 0 | -11 | 0
Cc1ccc(C)c(C(=O)N(C)CC(=O)Nc2ccccc2C(F)(F)F)c1 | 12 | 6 | / | 6 | 36 | 1
COC(=O)c1sc(SC)c(S(=O)(=O)C(C)C)c1N/N=C(\C#N)C(=O)c1ccccc1 | 1 | -4 | / | -19 | 13 | /
OCCNCCOc1ccccc1F | -24 | -4 | 3 | -4 | -25 | 6
O=C(NCCCn1ccnc1)c1cc([N+](=O)[O-])cc([N+](=O)[O-])c1 | 61* | 78* | 1 | -1 | 17 | 1
COc1ccc(NC(=O)c2ccc(S(=O)(=O)N3CCOCC3)o2)cc1 | 14 | -13 | / | -24 | 3 | /
O=C1c2ccccc2C(=O)c2c(Nc3ccc(CCO)cc3)ccc(O)c21 | 121* | 117* | / | -24 | -1 | /
CCNc1cc2n(c(=O)n1)CCc1cc(OC)c(OC)cc1-2 | 12 | 5 | 3 | -39 | -146 | 4
Fc1ccc(CSc2nc3ccccc3[nH]2)c2ccccc12 | -16 | -2 | 2 | 8 | 59* | 7
O=C(NC1CCCCC1)C(c1ccco1)N(Cc1cccs1)C(=O)Cn1nnc2ccccc21 (configuration not stated) | -37 | 0 | 42* | 4 | / | 51*
CCC(C)(C)NC(=O)C(c1ccc(C)o1)N(Cc1cccs1)C(=O)Cn1nnc2ccccc21 (configuration not stated) | -131 | -36 | 50* | 11 | -22 | 70*
O=C(CSc1nnnn1-c1ccc2c(c1)OCCO2)OC1CCCCC1 | -26 | -8 | 6 | 2 | 71* | 4
COC(=O)c1cccc(NC(=O)c2cccc(OC)c2)c1 | -2 | 3 | 2 | 0 | 53* | -3
Cc1ccc([N+](=O)[O-])cc1NC(=O)CN(C1CCCCC1)S(=O)(=O)c1ccc(Cl)cc1 | 19 | 5 | 3 | 5 | 9 | 2
C=CCc1ccccc1OCC(O)CN1CCN(c2ccccc2F)CC1 (configuration not stated) | 95* | 87* | 5 | 0 | 9 | -12
Cc1cccc(Oc2ccc(Cl)cc2N)c1 | 1 | -28 | / | 10 | 50* | 3
COc1cc2c(cc1NC(=O)c1ccccc1F)CCCC2 | -49 | -12 | 10 | -1 | 7 | 11
COC(=O)c1cccc(NC(=O)CSc2nnc(C)n2Cc2ccccc2)c1 | 1 | 6 | 3 | 1 | -9 | 5
Cc1cc(C)c(C(=O)Nc2ccc(Br)c(C(F)(F)F)c2)c(C)c1 | -34 | -20 | 30* | 37 | 26 | 28*
Cc1ccc2[nH]c3c(N4CCN(Cc5ccc6c(c5)OCO6)CC4)ncnc3c2c1 | -4 | 6 | 2 | -17 | -136 | -8
CC(=O)N(C)c1nc(N)n(-c2ccccc2)n1 | 15 | -5 | / | 1 | -12 | 6
CC(=O)c1ccc(Nc2ccc(-c3ccccc3F)nn2)cc1 | 23 | 11 | / | -21 | -1 | -8
COc1cc(OC)c(NC(=O)c2ccccc2F)cc1Cl | -8 | -3 | / | -4 | -68 | 9
Cc1cccc2c1NC(=O)C2(c1ccc(O)cc1)c1ccc(O)cc1 | -39 | -14 | 114* | -4 | -18 | 116*
O=C1C2CCCCC2C(=O)N1c1ccc(NC2CCCCC2)c([N+](=O)[O-])c1 (configuration not stated) | -5 | 1 | -2 | 30 | 61* | 2
SMILES | NPY1 pot ag | NPY-Y2 PAM-ag | NPY-Y2 antag | TbHK1 inh | m-calpain inh | NPY-Y1 antag
O=C(Nc1ccc(Cl)cc1)C1C2CCC3C(CCC21)C3(Cl)Cl (configuration not stated) | 0 | -2 | 4 | -1 | -31 | 12
c1ccc(CN2CCN(c3nc(NCc4ccco4)c4ccccc4n3)CC2)cc1 | -26 | -16 | 28* | 11 | 7 | 31*
O=C(CN1C(=O)C(=O)N(Cc2ccccc2)C1=O)Nc1ccc(F)c(Cl)c1 | -14 | 0 | / | 1 | -2 | 5
CCOc1ccccc1C(=O)N1CCN(c2cccc(Cl)c2)CC1 | -17 | -14 | 17* | 7 | -4 | 30*
Nn1c(Cc2cccc3ccccc23)nnc1SCc1ccc(Cl)c(Cl)c1 | -4 | 8 | 4 | 4 | 55* | 2
O=C(O)CC(NC(=O)C12CC3CC(CC(C3)C1)C2)c1ccc2c(c1)OCO2 (configuration not stated) | -9 | 5 | / | -9 | 0 | 3
COc1ccc(CCN(C)Cc2nc(Cc3ccc(OC)c(OC)c3)no2)cc1OC | -2 | -7 | / | -5 | -13 | 0
Cc1cc(Oc2ccc(N)cn2)cc(C)c1Cl | 16 | -1 | / | -10 | -17 | /
Cc1ccc2nc(NC(=O)CN(C)S(=O)(=O)c3cccc4nsnc34)sc2c1 | -1 | -3 | 3 | -5 | 53* | 1
Cc1ccccc1NC(=O)COC(=O)CCc1ccccc1 | 1 | 5 | / | -3 | 64* | 1
COc1cc(Cl)c(C)cc1NC(=O)CNC(C)c1ccccc1OC (configuration not stated) | -9 | -15 | / | 1 | 90* | 9
COc1cc(/C=C/C(=O)OCC(=O)Nc2ccc3c(c2)OCCO3)ccc1OCC#N | 0 | -6 | 8 | 31 | -61 | 1
C=CCc1ccccc1OCC(O)CNC(C)C (configuration not stated) | 116* | 103* | 4 | -6 | 8 | -13
CCOC(=O)c1[nH]c(C)c(C(=O)N2CCN(c3ccccc3)CC2)c1C | -25 | -4 | 5 | 0 | -21 | 3
Cc1ccc(-n2c(N)c(C(=O)Nc3ccccc3F)sc2=S)cc1C | 12 | 0 | / | 1 | -29 | 1
COc1cccc(NC(=O)CN(C)C(=O)COc2ccc3ccccc3c2)c1 | -19 | -7 | 10 | 6 | 2 | 16
c1ccc(Nc2c3c(nc4ccccc24)CCC3)cc1 | -41 | -37 | / | -41 | 43 | 20*
Cc1ccc(C2(c3ccc(C)cc3)CC2C(=O)Nc2ccc([N+](=O)[O-])cc2O)cc1 (configuration not stated) | 12 | 45* | -3 | -6 | -101 | -5
O=C(O)c1cn(Cc2ccccc2)nc1-c1cccnc1 | -35 | -33 | / | -5 | -36 | 14
Cn1c(N)c(C(=O)COC(=O)C2(c3ccc(F)cc3)CCCC2)c(=O)n(C)c1=O | -4 | 9 | -1 | -5 | 76* | -5
COc1ccccc1/C=N/NC(=O)Cn1cnc([N+](=O)[O-])n1 | 13 | 11 | / | -14 | -7 | -1

Bioassay records deposited in PubChem by several laboratories.
